Results on 10 molecules are retold here after ChEMBL document CHEMBL1127804 (J Med Chem, 1994).

In test [1] the test system is CCRF-CEM. Description: Tested for the inhibition of [14C]-DDATHF influx in CCRF-CEM cells of human leukemic lymphoblast. It is filed as functional, cell-based. A digest of the protocol:
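Influx of (6R)-[14C]DDATHF (2 μM) into wild-type CCRF-CEM human leukemic lymphoblasts was measured with the inhibitor present. Ki was calculated from Dixon plots and reported as mean ± SE of two to seven separate experiments.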

The test system of test [2] is CCRF-CEM. Nature of the test: Tested for inhibitory concentration of cell growth against CCRF-CEM cell lines of human leukemic lymphoblast.
In test [3] the test system is CCRF-CEM. Nature of the test: Tested for inhibition of [14C]-DDATHF influx in CEM/MTX cells of human leukemic lymphoblasts. It is filed as functional, cell-based. A digest of the protocol: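 Influx of (6R)-[14C]DDATHF (2 μM) into CEM/MTX cells was measured. Before the assay, cells normally kept in 1 μM MTX were held out of MTX for 3–4 generations. Ki came from Dixon plots and is given as mean ± SE of two to seven separate experiments.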

Test [4] relates to SCC-7. Description: Tested for inhibitory concentration against SCC-VII murine squamous carcinoma cell line. It is filed as functional, cell-based. To be noted: Mus musculus. In short, it runs like this: (§1)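 SCC VII (murine) or SCC25 (human) squamous carcinoma cells were plated at 2×10^3/well in DME with 10% FBS for 24 h at 37 °C, 5% CO2. Drug was added at 10 concentrations from 0.1 nM to 3 μM for a further 72 h. Growth was read by sulforhodamine B protein stain at 530 nm.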

In test [5] the test system is CCRF-CEM. Description: cells. To be noted: Homo sapiens.
In test [6] the test system is SCC-25. Description: Tested for inhibitory concentration against human SCC25 cell line. Format: functional, cell-based. A digest of the protocol:
as §1

Test [7] can be described thus: Ratio between Ki values of CCRF-CEM and CEM/MTX. It is filed as functional.
Test [8] deals with T1, Dihydrofolate reductase (Homo sapiens, UniProt P00374).
T1 sequence (P00374 whole entry): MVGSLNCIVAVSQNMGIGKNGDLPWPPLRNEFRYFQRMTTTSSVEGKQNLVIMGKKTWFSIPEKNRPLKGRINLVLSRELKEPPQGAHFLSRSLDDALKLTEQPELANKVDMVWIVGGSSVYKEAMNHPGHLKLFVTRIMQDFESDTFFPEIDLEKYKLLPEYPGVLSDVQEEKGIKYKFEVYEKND
Description: Tested for inhibitory concentration against human dihydrofolate reductase(DHFR).

Test [9] deals with MCF7. Description: Tested for inhibitory concentration against MCF-7 human breast carcinoma cell line. Format: functional, cell-based. In short, it runs like this: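 MCF-7 breast carcinoma cells were grown in replicate 24-well plates in α-MEM with 10% dialyzed FBS plus epithelial growth factor, hydrocortisone and insulin. Cells were exposed for 72 h at 37 °C under 6.5% CO2 and counted electronically with a Coulter counter. IC50 was estimated from semilog plots using averaged data from a single experiment on replicate plates.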

Test [10] concerns the target T1, Dihydrofolate reductase. Nature of the test: rested for inhibitory concentration against human dihydrofolate reductase(DHFR).
Test [11] relates to CCRF-CEM. Nature of the test: Tested in vitro for inhibitory concentration against CCRF-CEM human Leukemic lymphoblast by using TS as primary target. It is filed as functional, cell-based.
In test [12] the test system is CCRF-CEM. Description: Tested in vitro for relative activity against CCRF-CEM human Leukemic lymphoblast by using TS as primary target. It is filed as functional.

For orientation: Ki means a dissociation constant, usually derived from enzyme kinetics or from competition with a known ligand. Higher therefore signals weaker binding. As a reminder, the IC50 is the point on the concentration scale where inhibition reaches its midpoint. Read a high IC50 as a need for much substance. `CN(Cc1cnc2nc(N)nc(N)c2n1)c1ccc(C(=O)N[C@@H](CCC(=O)O)C(=O)O)cc1` [METHOTREXATE]: the Ki in test [1] is 4480 nM; in [3] it was 9740 nM. The IC50 in test [2] was determined as 10.5 nM; in [4] it was 5.8 nM; in test [5], 2550 nM.
Turning to `Nc1nc(N)c2nc(CNc3ccc(C(=O)N[C@@H](CCC(=O)O)C(=O)O)cc3)cnc2n1` [AMINOPTERIN], the IC50 in test [6] was determined as 6.9 nM; in test [4], 4 nM.
Regarding `Nc1nc(=O)c2nc(CNc3ccc(C(=O)N[C@@H](CCC(=O)O)C(=O)O)cc3)cnc2[nH]1` [FOLIC ACID], the inhibitory constant (Ki) in test [1] came to 167000 nM; in test [3], 8950 nM. For the same molecule, the Ratio in [7] is on record as 0.054.
For `Nc1nc(N)c2nc(CNc3ccc(C(=O)NC(CCNC(=O)c4ccccc4C(=O)O)C(=O)O)cc3)cnc2n1` (stereo not given), the half-maximal inhibitory concentration (IC50) in [8] came to 11.6 nM; in [9], 6 nM; in [6] it was 12.9 nM; in [4], 19 nM.
Take `Nc1nc(N)c2nc(CNc3c(Cl)cc(C(=O)NC(CCCNC(=O)c4ccccc4C(=O)O)C(=O)O)cc3Cl)cnc2n1` (stereo not given): the IC50 worked out at 10.2 nM in [8], 2.5 nM in test [6] and 1.6 nM in test [4].
On to `Nc1nc(N)c2nc(CNc3ccc(C(=O)NC(CCCCNC(=O)c4ccccc4C(=O)O)C(=O)O)cc3)cnc2n1` (stereo not given), for which the IC50 in test [10] turned out to be 11.4 nM; in [9] it was 2 nM; in [6], 17.9 nM; in test [4], 4 nM.
Turning to `COc1cc(NCc2ccc3nc(N)nc(N)c3c2C)cc(OC)c1OC` [TRIMETREXATE], the results for the IC50 in test [6] and in test [4] were 8 nM and 6.3 nM, respectively.
`Nc1nc(=O)c2c([nH]1)NCC(CNc1ccc(C(=O)N[C@@H](CCC(=O)O)C(=O)O)cc1)N2C=O` (stereo not given in full) [LEUCOVORIN] showed a Ki in test [3] of 740 nM.
As to `Nc1nc(N)c2nc(CNc3ccc(C(=O)NC(CCCNC(=O)c4ccccc4C(=O)O)C(=O)O)cc3)cnc2n1` (stereo not given), the inhibitory constant (Ki) was 650 nM in [1] and 440 nM in [3]. Also, the IC50 in test [2] was found to be 1.08 nM; in [8], 12.2 nM; in test [9] it was 0.7 nM; in test [6] it was 1 nM; in test [4], 0.89 nM; in test [5], 110 nM. Moreover, the Ratio in [7] amounted to 0.68.
The molecule `CN(Cc1ccc2[nH]c(C=O)nc(=O)c2c1)c1ccc(C(=O)NC(CCC(=O)O)C(=O)O)s1` (stereo not given) had an IC50 in [11] of 4.7 nM. Also, the Relative activity in [12] is recorded as 23.
